Source: ChEMBL document CHEMBL1144718, “Novel 3-aroylpyrazolo[5,1-c][1,2,4]benzotriazine 5-oxides 8-substituted, ligands at GABAA/benzodiazepine receptor complex: synthesis, pharmacological and molecular modeling studies” (Bioorg Med Chem, 2008)
The source made the active and inactive calls. The rule behind the calls is not given here.

Legend:
Bos taurus = species: Bos taurus; experiment: Displacement of [3H]flumazenil from GABAA/BzR complex in bovine cerebral cortex membrane at 10 uM; assay type: cell membranes
In short: (§1)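 Bovine cerebral cortex membranes in 50 mM Tris-citrate pH 7.4 incubated with [3H]Ro15-1788 (1–2 nM) for 1 h at 4 °C to equilibrium; nonspecific binding with 10^-5 M diazepam; DMSO ≤1%. Ki from ≥6 concentrations (10^-9–10^-5 M) by curve fitting and Cheng–Prusoff; percent inhibition at 10 µM; five determinations, triplicate.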

[1] = Displacement of [3H]flumazenil from GABAA/BzR complex in bovine cerebral cortex membrane; assay type: cell membranes, Bos taurus; in short: as §1
Mus musculus [2] = experiment: Effect on ethanol-induced sleeping time in CD1 Albino mouse assessed as increase in duration of loss of righting reflex at 30 mg/kg, po after 30 mins; assay type: functional, organism-based; parameters: dose 30 mg/kg
In short: (§2)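 Male CD-1 mice dosed po (1% CMC suspension); ethanol 4 g/kg ip given 30 min after the compound. Sleep time taken as duration of loss of righting reflex, end-point 150 min.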

Mus musculus [3] = experiment: Effect on motor coordination in CD1 Albino mouse assessed as number of falls in 30 secs at 30 mg/kg, po after 30 mins by rotarod test relative to control; assay type: functional
In short: (§3)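 Rota-rod at 16 rpm in male CD-1 mice after po dosing in 1% CMC; number of falls in 30 s counted at 15, 30, 45 and 60 min post-administration.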

Mus musculus [4] = experiment: Increase in learning and memory performance in CD1 albino mouse at 10 mg/kg, po after 24 hrs by passive avoidance test; assay type: functional, organism-based; parameters: dose 10 mg/kg
In short: (§4)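 Passive avoidance in male CD-1 mice treated po 30 min before training; retention tested 24 h later. Latency to enter the dark compartment measured, maximum 60 s (training) and 180 s (retention). Means ± SEM of 15–18 mice.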

Mus musculus [5] = experiment: Anticonvulsant activity against pentylenetetrazole-induced seizure in CD1 Albino mouse assessed as shock latency at 10 mg/kg, po after 30 mins; assay type: functional
In short: (§5)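 Male CD-1 mice (22–24 g), compound suspended in 1% CMC (sonicated) given po in 10 ml/kg; 30 min later PTZ 90 mg/kg sc (in saline). Latency (s) to shock and to convulsions recorded; clonic generalized convulsions counted over 30 min.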

Mus musculus [6] = experiment: Effect on ethanol-induced sleeping time in CD1 Albino mouse assessed as increase in duration of loss of righting reflex at 10 mg/kg, po after 30 mins; assay type: functional, organism-based; parameters: dose 10 mg/kg; in short: as §2
Mus musculus [7] = experiment: Anticonvulsant activity against pentylenetetrazole-induced seizure in CD1 Albino mouse assessed as shock latency at 3 mg/kg, po after 30 mins; assay type: functional; in short: as §5
Mus musculus [8] = experiment: Anticonvulsant activity against pentylenetetrazole-induced seizure in CD1 Albino mouse assessed as convulsant latency at 3 mg/kg, po after 30 mins; assay type: functional; in short: as §5
Mus musculus [9] = experiment: Effect on motor coordination in CD1 Albino mouse assessed as number of falls in 30 secs at 10 mg/kg, po after 30 mins by rotarod test relative to control; assay type: functional; in short: as §3
Mus musculus [10] = experiment: Anxiolytic effect in CD1 albino mouse at 30 mg/kg, po after 30 mins by light-dark box test; assay type: functional, organism-based; parameters: dose 30 mg/kg
In short: (§6)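 Male CD-1 mice (22–24 g); test agent po in 1% CMC, 30 min before a light/dark box session; time (s) spent in the illuminated compartment measured. Means ± SEM of 14–21 mice.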

Mus musculus [11] = experiment: Increase in learning and memory performance in CD1 albino mouse at 30 mg/kg, po after 24 hrs by passive avoidance test; assay type: functional, organism-based; parameters: dose 30 mg/kg; in short: as §4
Mus musculus [12] = experiment: Anticonvulsant activity against pentylenetetrazole-induced seizure in CD1 Albino mouse assessed as convulsant latency at 30 mg/kg, po after 30 mins; assay type: functional; in short: as §5
Mus musculus [13] = experiment: Anxiolytic effect in CD1 albino mouse at 10 mg/kg, po after 30 mins by light-dark box test; assay type: functional, organism-based; parameters: dose 10 mg/kg; in short: as §6
Mus musculus [14] = experiment: Anticonvulsant activity against pentylenetetrazole-induced seizure in CD1 Albino mouse assessed as shock latency at 30 mg/kg, po after 30 mins; assay type: functional; in short: as §5
Mus musculus [15] = experiment: Sedative activity in CD1 albino mouse assessed as reduction of curiosity at 3 mg/kg, po after 30 mins by hole-board test; assay type: functional, organism-based; parameters: dose 3 mg/kg
In short: (§7)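 Hole-board: male CD-1 mice given compound po (1% CMC) and placed individually on the board 30 min later, free to explore panel and holes for 5 min; spontaneous motility and exploration (panel and hole movements) scored.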

Mus musculus [16] = experiment: Anticonvulsant activity against pentylenetetrazole-induced seizure in CD1 Albino mouse assessed as convulsant latency at 10 mg/kg, po after 30 mins; assay type: functional; in short: as §5
Mus musculus [17] = experiment: Sedative activity in CD1 albino mouse assessed as reduction of curiosity at 30 mg/kg, po after 30 mins by hole-board test; assay type: functional, organism-based; parameters: dose 30 mg/kg; in short: as §7
Mus musculus [18] = experiment: Effect on ethanol-induced sleeping time in CD1 Albino mouse assessed as increase in duration of loss of righting reflex at 3 mg/kg, po after 30 mins; assay type: functional, organism-based; parameters: dose 3 mg/kg; in short: as §2
Mus musculus [19] = experiment: Effect on motor coordination in CD1 Albino mouse assessed as number of falls in 30 secs at 3 mg/kg, po after 30 mins by rotarod test; assay type: functional; in short: as §3
Mus musculus [20] = experiment: Sedative activity in CD1 albino mouse assessed as reduction of spontaneous motility at 30 mg/kg, po after 30 mins by hole-board test; assay type: functional, organism-based; parameters: dose 30 mg/kg; in short: as §7
Mus musculus [21] = experiment: Sedative activity in CD1 albino mouse assessed as reduction of spontaneous motility at 10 mg/kg, po after 30 mins by hole-board test; assay type: functional, organism-based; parameters: dose 10 mg/kg; in short: as §7
Mus musculus [22] = experiment: Sedative activity in CD1 albino mouse assessed as reduction of explorative activity at 10 mg/kg, po after 30 mins by hole-board test; assay type: functional, organism-based; parameters: dose 10 mg/kg; in short: as §7
Mus musculus [23] = experiment: Increase in learning and memory performance in CD1 albino mouse at 3 mg/kg, po after 24 hrs by passive avoidance test; assay type: functional, organism-based; parameters: dose 3 mg/kg; in short: as §4
Mus musculus [24] = experiment: Sedative activity in CD1 albino mouse assessed as reduction of explorative activity at 3 mg/kg, po after 30 mins by hole-board test; assay type: functional, organism-based; parameters: dose 3 mg/kg; in short: as §7
Mus musculus [25] = experiment: Sedative activity in CD1 albino mouse assessed as reduction of spontaneous motility at 3 mg/kg, po after 30 mins by hole-board test; assay type: functional, organism-based; parameters: dose 3 mg/kg; in short: as §7
Mus musculus [26] = experiment: Sedative activity in CD1 albino mouse assessed as reduction of explorative activity at 30 mg/kg, po after 30 mins by hole-board test; assay type: functional, organism-based; parameters: dose 30 mg/kg; in short: as §7
Mus musculus [27] = species: Mus musculus; experiment: Reversal of anxiolytic effect in CD1 albino mouse by light-dark box test in presence of flumazenil; assay type: functional, organism-based
In short: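 Light/dark box in male CD-1 mice: compound po (1% CMC) 30 min before test, with flumazenil given ip at […] in saline; time (s) in illuminated compartment recorded. Means ± SEM of 14–21 mice.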

Mus musculus [28] = experiment: Anxiolytic effect in CD1 albino mouse at 3 mg/kg, po after 30 mins by light-dark box test; assay type: functional, organism-based; parameters: dose 3 mg/kg; in short: as §6

O=Cc1cnn2c1n[n+]([O-])c1ccc(Cl)cc12
inhibition (Bos taurus): 64%

O=C(c1cccs1)c1cnn2c1n[n+]([O-])c1ccc(Oc3ccccc3)cc12
Ki [1]: 8.9 nM
Activity (Mus musculus [2]): Active
Activity (Mus musculus [3]): 2 count
Activity (Mus musculus [4]): Active
Activity (Mus musculus [5]): 279.7 s
Activity (Mus musculus [6]): Active
Activity (Mus musculus [7]): 224.5 s
Activity (Mus musculus [8]): 460.3 s
Activity (Mus musculus [9]): 1.6 count
Activity (Mus musculus [10]): Active
Activity (Mus musculus [11]): Active
Activity (Mus musculus [12]): 766.6 s
Activity (Mus musculus [13]): Active
Activity (Mus musculus [14]): 614.1 s
Activity (Mus musculus [15]): Active
Activity (Mus musculus [16]): 542.6 s
Activity (Mus musculus [17]): Active
Activity (Mus musculus [18]): Active
Activity (Mus musculus [19]): 0.8 count

CCOc1ccc2c(c1)n1ncc(C(=O)c3cccs3)c1n[n+]2[O-]
Ki [1]: 45 nM

COc1ccccc1C(=O)c1cnn2c1n[n+]([O-])c1ccc(Cl)cc12
Ki [1]: 4200 nM

Cn1cccc1C(=O)c1cnn2c1n[n+]([O-])c1ccc(Oc3ccccc3)cc12
Ki [1]: 1300 nM

CCOc1ccc2c(c1)n1ncc(C(=O)c3cccnc3)c1n[n+]2[O-]
Ki [1]: 2000 nM

O=C(c1ccc[nH]1)c1cnn2c1n[n+]([O-])c1ccc(Oc3ccccc3)cc12
Ki [1]: 276 nM

CCOc1ccc2c(c1)n1ncc(C(=O)c3ccc(OC)cc3)c1n[n+]2[O-]
Ki [1]: 919 nM

O=C(c1cccnc1)c1cnn2c1n[n+]([O-])c1ccc(Cl)cc12
Ki [1]: 2400 nM

O=C(c1ccc[nH]1)c1cnn2c1n[n+]([O-])c1ccc(Cl)cc12
Ki [1]: 4 nM
Activity (Mus musculus [20]): Active
Activity (Mus musculus [2]): Active
Activity (Mus musculus [21]): inactive
Activity (Mus musculus [22]): inactive
Activity (Mus musculus [3]): 0.8 count
Activity (Mus musculus [23]): Active
Activity (Mus musculus [4]): Active
Activity (Mus musculus [5]): 264.7 s
Activity (Mus musculus [6]): Active
Activity (Mus musculus [7]): 297.5 s
Activity (Mus musculus [8]): 498.8 s
Activity (Mus musculus [9]): 1.2 count
Activity (Mus musculus [24]): inactive
Activity (Mus musculus [12]): 535.2 s
Activity (Mus musculus [25]): inactive
Activity (Mus musculus [26]): Active
Activity (Mus musculus [27]): inactive
Activity (Mus musculus [13]): Active
Activity (Mus musculus [14]): 329.6 s
Activity (Mus musculus [16]): 647.8 s
Activity (Mus musculus [28]): inactive
Activity (Mus musculus [18]): Active
Activity (Mus musculus [19]): 0.6 count

O=C(c1ccco1)c1cnn2c1n[n+]([O-])c1ccc(Oc3ccccc3)cc12
Ki [1]: 7 nM

O=C(c1ccc2c(c1)OCO2)c1cnn2c1n[n+]([O-])c1ccc(Cl)cc12
Ki [1]: 2900 nM

O=C(c1cccs1)c1cnn2c1n[n+]([O-])c1ccc(OCc3ccccc3)cc12
Ki [1]: 2.7 nM

O=C(c1ccsc1)c1cnn2c1n[n+]([O-])c1ccc(Cl)cc12
Ki [1]: 121 nM

O=C(c1cccs1)c1cnn2c1n[n+]([O-])c1ccc(Cl)cc12
Ki [1]: 62 nM
